What was measured:
Rattus norvegicus [1] = experiment: Concentration was measured in kidney tissue of unfasted Fischer 344 rats administered intravenously after 60 minute (radiolabeled with [125I]-; assay type: ADME, organism-based; details: in vivo, iv, 1 h
Procedure, shortened: (§1)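 Female Fischer 344 rats, 10-12 weeks old, 170-200 g, with food and water ad libitum. The 125I-fatty acid was taken up in ethanol, added dropwise to stirred 6% BSA at ~40 °C (final ethanol 10%), filtered, and given as 0.5 mL via lateral tail vein under ether anesthesia. Rats were killed by cervical fracture; blood was taken by cardiac puncture. Organs were rinsed, blotted, weighed and gamma-counted against injectate standards to give %ID/g. Five rats per time point.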

Rattus norvegicus [2] = experiment: Concentration was measured in liver tissue f unfasted Fischer 344 rats administered intravenously after 30 minute (radiolabeled with [123I]-; assay type: ADME, organism-based; details: in vivo, iv, 0.5 h
Rattus norvegicus [3] = experiment: Concentration was measured in liver tissue f unfasted Fischer 344 rats administered intravenously after 30 minute (radiolabeled with [125I]-; assay type: ADME, organism-based; details: in vivo, iv, 0.5 h; procedure, shortened: as §1
Rattus norvegicus [4] = experiment: Concentration was measured in liver tissue of unfasted Fischer 344 rats administered intravenously after 5 minute (radiolabeled with [125I]-; assay type: ADME, organism-based; details: in vivo, iv, 5 min; procedure, shortened: as §1
Rattus norvegicus [5] = experiment: Concentration was measured in lungs tissue of unfasted Fischer 344 rats administered intravenously after 30 minute (radiolabeled with [125I]-; assay type: ADME, organism-based, Lung; details: in vivo, iv, 0.5 h; procedure, shortened: as §1
Rattus norvegicus [6] = experiment: Concentration was measured in lungs tissue of unfasted Fischer 344 rats administered intravenously after 4 hr (radiolabeled with [123I]-; assay type: ADME, organism-based, Lung; details: in vivo, iv
Rattus norvegicus [7] = experiment: Concentration was measured in heart tissue of unfasted Fischer 344 rats administered intravenously after 30 minute (radiolabeled with [123I]-; assay type: ADME, organism-based; details: in vivo, iv, 0.5 h
Rattus norvegicus [8] = experiment: Concentration was measured in heart tissue of unfasted Fischer 344 rats administered intravenously after 4 hr (radiolabeled with [123I]-; assay type: ADME, organism-based; details: in vivo, iv
Rattus norvegicus [9] = experiment: Concentration was measured in heart tissue of unfasted Fischer 344 rats administered intravenously after 4 hr (radiolabeled with [125I]-; assay type: ADME, organism-based; details: in vivo, iv
Rattus norvegicus [10] = experiment: Concentration was measured in heart tissue of unfasted Fischer 344 rats administered intravenously after 5 minute (radiolabeled with [123I]-; assay type: ADME, organism-based; details: in vivo, iv, 5 min
Rattus norvegicus [11] = experiment: Concentration was measured in heart tissue of unfasted Fischer 344 rats administered intravenously after 60 minute (radiolabeled with [123I]-; assay type: ADME, organism-based; details: in vivo, iv, 1 h
Rattus norvegicus [12] = experiment: Concentration was measured in heart tissue of unfasted Fischer 344 rats, administered intravenous, after 5 minute (radiolabeled with [125I]-; assay type: ADME, organism-based; details: in vivo, 5 min; procedure, shortened: as §1
Rattus norvegicus [13] = experiment: Concentration was measured in kidney tissue of unfasted Fischer 344 rats administered intravenously after 30 minute (radiolabeled with [123I]-; assay type: ADME, organism-based; details: in vivo, iv, 0.5 h
Rattus norvegicus [14] = experiment: Concentration was measured in kidney tissue of unfasted Fischer 344 rats administered intravenously after 4 hr (radiolabeled with [125I]-; assay type: ADME, organism-based; details: in vivo, iv
Rattus norvegicus [15] = experiment: Concentration was measured in kidney tissue of unfasted Fischer 344 rats administered intravenously after 5 minute (radiolabeled with [123I]-; assay type: ADME, organism-based; details: in vivo, iv, 5 min
Rattus norvegicus [16] = experiment: Concentration was measured in kidney tissue of unfasted Fischer 344 rats administered intravenously after 5 minute (radiolabeled with [125I]-; assay type: ADME, organism-based; details: in vivo, iv, 5 min; procedure, shortened: as §1
Rattus norvegicus [17] = experiment: Concentration was measured in kidney tissue of unfasted Fischer 344 rats administered intravenously after 60 minute (radiolabeled with [123I]-; assay type: ADME, organism-based; details: in vivo, iv, 1 h
Rattus norvegicus [18] = experiment: Concentration was measured in lungs tissue of unfasted Fischer 344 rats administered intravenously after 5 minute (radiolabeled with [123I]-; assay type: ADME, organism-based, Lung; details: in vivo, iv, 5 min
Rattus norvegicus [19] = experiment: Concentration was measured in lungs tissue of unfasted Fischer 344 rats administered intravenously after 5 minute (radiolabeled with [125I]-; assay type: ADME, organism-based, Lung; details: in vivo, iv, 5 min; procedure, shortened: as §1
Rattus norvegicus [20] = experiment: Concentration was measured in lungs tissue of unfasted Fischer 344 rats administered intravenously after 60 minute (radiolabeled with [123I]-; assay type: ADME, organism-based, Lung; details: in vivo, iv, 1 h
Rattus norvegicus [21] = experiment: Concentration was measured in blood tissue of unfasted Fischer 344 rats administered intravenously after 30 minute (radiolabeled with [123I]-; assay type: ADME, organism-based; details: in vivo, iv, 0.5 h
Rattus norvegicus [22] = experiment: Concentration was measured in blood tissue of unfasted Fischer 344 rats administered intravenously after 4 hr (radiolabeled with [123I]-; assay type: ADME, organism-based; details: in vivo, iv
Rattus norvegicus [23] = experiment: Concentration was measured in blood tissue of unfasted Fischer 344 rats administered intravenously after 4 hr (radiolabeled with [125I]-; assay type: ADME, organism-based; details: in vivo, iv
Rattus norvegicus [24] = experiment: Concentration was measured in blood tissue of unfasted Fischer 344 rats administered intravenously after 60 minute (radiolabeled with [123I]-; assay type: ADME, organism-based; details: in vivo, iv, 1 h
Rattus norvegicus [25] = experiment: Concentration was measured in blood tissue of unfasted Fischer 344 rats administered intravenously after 5 minute (radiolabeled with [125I]-; assay type: ADME, organism-based; details: in vivo, iv, 5 min; procedure, shortened: as §1
Rattus norvegicus [26] = experiment: Concentration was measured in mean heart/blood tissue of unfasted Fischer 344 rats administered intravenously after 4 hr (radiolabeled with [123I]-; assay type: ADME, organism-based; details: in vivo, iv
Rattus norvegicus [27] = experiment: Concentration was measured in thyroid tissue of unfasted Fischer 344 rats administered intravenously after 30 minute (radiolabeled with [125I]-; assay type: ADME, organism-based, Thyroid gland; details: in vivo, iv, 0.5 h, in the assay text read “fasted” for “unfasted”
Rattus norvegicus [28] = experiment: Concentration was measured in thyroid tissue of unfasted Fischer 344 rats administered intravenously after 4 hr (radiolabeled with [125I]-; assay type: ADME, organism-based, Thyroid gland; details: in vivo, iv
Rattus norvegicus [29] = experiment: (§2) Concentration was measured in tissue of unfasted Fischer 344 rats administered intravenously after 60 minute (radiolabeled with [125I]-; assay type: ADME, organism-based; details: in vivo, iv, 1 h
Procedure, shortened: (§3)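 Female Fischer 344 rats, 10–12 weeks old (170–200 g), with food and water ad libitum, five per time point. The radioiodinated fatty acid was dissolved in ethanol, added to 6% BSA at ~40 °C (final 10% ethanol), filtered, and injected into a lateral tail vein (0.5 mL) under ether anesthesia. Blood was taken by cardiac puncture; organs were rinsed, blotted, weighed and gamma-counted against injectate standards. Output is % injected dose/g.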

Rattus norvegicus [30] = experiment: Concentration was measured in tissue of unfasted Fischer 344 rats administered intravenously after 60 minute (radiolabeled with [123I]-; assay type: ADME, organism-based; details: in vivo, iv, 1 h
Rattus norvegicus [31] = experiment: as §2; assay type: ADME, organism-based; details: in vivo, iv, 1 h; procedure, shortened: as §3; remark: listed apart in the source
Rattus norvegicus [32] = experiment: Concentration was measured in liver tissue of fasted Fischer 344 rats administered intravenously after 4 hr (radiolabeled with [125I]-; details: in vivo, iv
Rattus norvegicus [33] = experiment: Concentration was measured in thyroid tissue of fasted Fischer 344 rats administered intravenously after 4 hr (radiolabeled with [123I]-; details: in vivo, iv
Rattus norvegicus [34] = experiment: Concentration was measured in mean heart/blood tissue of fasted Fischer 344 rats administered intravenously after 5 minute (radiolabeled with [123I]-; details: in vivo, iv, 5 min
Rattus norvegicus [35] = experiment: Concentration was measured in mean heart/blood tissue of fasted Fischer 344 rats administered intravenously after 5 minute (radiolabeled with [125I]-; details: in vivo, iv, 5 min
Rattus norvegicus [36] = experiment: Concentration was measured in mean heart/blood tissue of fasted Fischer 344 rats administered intravenously after 60 minute (radiolabeled with [123I]-; details: in vivo, iv, 1 h
Rattus norvegicus [37] = experiment: Concentration was measured in mean heart/blood tissue of fasted Fischer 344 rats administered intravenously after 60 minute (radiolabeled with [125I]-; details: in vivo, iv, 1 h
Rattus norvegicus [38] = experiment: Concentration was measured in mean heart/blood tissue of fasted Fischer 344 rats administered intravenously after 30 minute (radiolabeled with [123I]-; details: in vivo, iv, 0.5 h
Rattus norvegicus [39] = experiment: Concentration was measured in mean heart/blood tissue of fasted Fischer 344 rats administered intravenously after 30 minute (radiolabeled with [125I]-; details: in vivo, iv, 0.5 h

Distribution (Rattus norvegicus [1]): 1.3%
Distribution (Rattus norvegicus [2]): 3.49%
Distribution (Rattus norvegicus [3]): 4.53%
Distribution (Rattus norvegicus [4]): 6.48%
Distribution (Rattus norvegicus [5]): 0.96%
Distribution (Rattus norvegicus [6]): 1.23%
Distribution (Rattus norvegicus [7]): 1.19%
Distribution (Rattus norvegicus [8]): 0.59%
Distribution (Rattus norvegicus [9]): 1.38%
Distribution (Rattus norvegicus [10]): 3.52%
Distribution (Rattus norvegicus [11]): 0.78%
Distribution (Rattus norvegicus [12]): 4.89%
Distribution (Rattus norvegicus [13]): 1.03%
Distribution (Rattus norvegicus [14]): 0.66%
Distribution (Rattus norvegicus [15]): 1.12%
Distribution (Rattus norvegicus [16]): 1.06%
Distribution (Rattus norvegicus [17]): 0.96%
Distribution (Rattus norvegicus [18]): 1.54%
Distribution (Rattus norvegicus [19]): 1.36%
Distribution (Rattus norvegicus [20]): 1.21%
Distribution (Rattus norvegicus [21]): 0.74%
Distribution (Rattus norvegicus [22]): 0.61%
Distribution (Rattus norvegicus [23]): 0.53%
Distribution (Rattus norvegicus [24]): 0.64%
Distribution (Rattus norvegicus [25]): 0.91%
Distribution (Rattus norvegicus [26]): 0.96%
Distribution (Rattus norvegicus [27]): 48.5%
Distribution (Rattus norvegicus [28]): 364%
Distribution (Rattus norvegicus [29]): 2.94%
Distribution (Rattus norvegicus [30]): 102%
Distribution (Rattus norvegicus [31]): 82.9%
Distribution (Rattus norvegicus [32]): 1.11%
Distribution (Rattus norvegicus [33]): 392%
Distribution (Rattus norvegicus [34]): 4.8%
Distribution (Rattus norvegicus [35]): 5.4%
Distribution (Rattus norvegicus [36]): 1.2%
Distribution (Rattus norvegicus [37]): 4.1%
Distribution (Rattus norvegicus [38]): 1.6%
Distribution (Rattus norvegicus [39]): 4.3%
Compound: CC(CCCCCCCCCCCCCC/C=C/I)CC(=O)O.O=C(O)CCCCCCCCCCCCCCCC/C=C/I (centres undefined)

Source: ChEMBL document CHEMBL1123146, “Design, synthesis, and evaluation of omega-iodovinyl- and omega-iodoalkyl-substituted methyl-branched long-chain fatty acids” (J Med Chem, 1985)
